Assays:
Type in all cases: functional
SF-295 = assay: Growth inhibition of human SF-295 cells assessed as cell growth at 0.01 uM incubated for 48 hrs by sulforhodamine B assay relative to control; settings: read-out: Activity
MDA-MB-435 [1] = assay: Growth inhibition of human MDA-MB-435 cells assessed as cell growth at 0.01 uM incubated for 48 hrs by sulforhodamine B assay relative to control; settings: read-out: Activity
SK-MEL-28 [2] = assay: Growth inhibition of human SK-MEL-28 cells assessed as cell growth at 0.01 uM incubated for 48 hrs by sulforhodamine B assay relative to control; settings: read-out: Activity
OVCAR-8 [3] = assay: Growth inhibition of human OVCAR-8 cells assessed as cell growth at 0.01 uM incubated for 48 hrs by sulforhodamine B assay relative to control; settings: read-out: Activity
DU-145 [4] = assay: Growth inhibition of human DU-145 cells assessed as cell growth at 0.01 uM incubated for 48 hrs by sulforhodamine B assay relative to control; settings: read-out: Activity
Method in brief: (§1)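 NCI Developmental Therapeutics Program NCI60 panel. Compounds that were active in the 10 µM one-dose screen went on to dose–response testing. Growth at each concentration is expressed relative to untreated control (100%). GI50 (concentration giving 50% of maximal inhibition of proliferation) and TGI (concentration giving total growth inhibition) were derived from the curves.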

MDA-MB-231 [5] = assay: Growth inhibition of human MDA-MB-231 cells assessed as cell growth at 0.01 uM incubated for 48 hrs by sulforhodamine B assay relative to control; settings: read-out: Activity
T47D [6] = assay: Growth inhibition of human T47D cells assessed as cell growth at 0.01 uM incubated for 48 hrs by sulforhodamine B assay relative to control; settings: read-out: Activity
CCRF-CEM = assay: Growth inhibition of human CCRF-CEM cells assessed as cell growth at 0.1 uM incubated for 48 hrs by sulforhodamine B assay relative to control; settings: read-out: Activity; method in brief: as §1
HOP-92 = assay: Growth inhibition of human HOP-92 cells assessed as cell growth at 0.1 uM incubated for 48 hrs by sulforhodamine B assay relative to control; settings: read-out: Activity
SF-268 = assay: Growth inhibition of human SF-268 cells assessed as cell growth at 0.1 uM incubated for 48 hrs by sulforhodamine B assay relative to control; settings: read-out: Activity
Malme-3M [7] = assay: Growth inhibition of human Malme-3M cells assessed as cell growth at 0.1 uM incubated for 48 hrs by sulforhodamine B assay relative to control; settings: read-out: Activity
MDA-MB-435 [8] = assay: Growth inhibition of human MDA-MB-435 cells assessed as cell growth at 0.1 uM incubated for 48 hrs by sulforhodamine B assay relative to control; settings: read-out: Activity
MOLT-4 = assay: Growth inhibition of human MOLT-4 cells assessed as cell growth at 1 uM incubated for 48 hrs by sulforhodamine B assay relative to control; settings: read-out: Activity
SF-539 = assay: Growth inhibition of human SF-539 cells assessed as cell growth at 1 uM incubated for 48 hrs by sulforhodamine B assay relative to control; settings: read-out: Activity
LOX IMVI = assay: Growth inhibition of human LOX IMVI cells assessed as cell growth at 1 uM incubated for 48 hrs by sulforhodamine B assay relative to control; settings: read-out: Activity
Malme-3M [9] = assay: Growth inhibition of human Malme-3M cells assessed as cell growth at 1 uM incubated for 48 hrs by sulforhodamine B assay relative to control; settings: read-out: Activity
NCI/ADR-RES = assay: Growth inhibition of human NCI/ADR-RES cells assessed as cell growth at 1 uM incubated for 48 hrs by sulforhodamine B assay relative to control; settings: read-out: Activity
BT-549 = assay: Growth inhibition of human BT-549 cells assessed as cell growth at 1 uM incubated for 48 hrs by sulforhodamine B assay relative to control; settings: read-out: Activity
T47D [10] = assay: Growth inhibition of human T47D cells assessed as cell growth at 1 uM incubated for 48 hrs by sulforhodamine B assay relative to control; settings: read-out: Activity
HT-29 = assay: Growth inhibition of human HT-29 cells assessed as cell growth at 100 uM incubated for 48 hrs by sulforhodamine B assay relative to control; settings: read-out: Activity
SK-MEL-28 [11] = assay: Growth inhibition of human SK-MEL-28 cells assessed as cell growth at 100 uM incubated for 48 hrs by sulforhodamine B assay relative to control; settings: read-out: Activity
IGROV-1 [12] = assay: Growth inhibition of human IGROV-1 cells assessed as cell growth at 100 uM incubated for 48 hrs by sulforhodamine B assay relative to control; settings: read-out: Activity
MDA-MB-231 [13] = assay: Growth inhibition of human MDA-MB-231 cells assessed as cell growth at 100 uM incubated for 48 hrs by sulforhodamine B assay relative to control; settings: read-out: Activity
T47D [14] = assay: Growth inhibition of human T47D cells assessed as cell growth at 100 uM incubated for 48 hrs by sulforhodamine B assay relative to control; settings: read-out: Activity
RPMI-8226 = assay: Growth inhibition of human RPMI-8226 cells incubated for 48 hrs by sulforhodamine B assay
Method in brief: (§2)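 NCI DTP 60-line human tumour panel. Dose-response curves were run only for ligands active in the initial 10 µM screen. GI50 (concentration giving 50% of maximal inhibition of proliferation) and TGI (concentration giving total growth inhibition) were derived from these curves.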

NCI-H226 = assay: Growth inhibition of human NCI-H226 cells incubated for 48 hrs by sulforhodamine B assay
Method in brief: (§3)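 NCI60 panel at the NCI Developmental Therapeutics Program. Only compounds active in the 10 µM screen went to dose-response testing. GI50, the concentration giving 50% of maximal inhibition of proliferation, and TGI, the concentration giving total growth inhibition, were derived from the dose-response curves.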

NCI-H322M = assay: Growth inhibition of human NCI-H322M cells incubated for 48 hrs by sulforhodamine B assay; method in brief: as §3
UACC-257 = assay: Growth inhibition of human UACC-257 cells incubated for 48 hrs by sulforhodamine B assay; method in brief: as §2
IGROV-1 [15] = assay: Growth inhibition of human IGROV-1 cells incubated for 48 hrs by sulforhodamine B assay; method in brief: as §3
OVCAR-8 [16] = assay: Growth inhibition of human OVCAR-8 cells incubated for 48 hrs by sulforhodamine B assay; method in brief: as §2
SK-OV-3 = assay: Growth inhibition of human SK-OV-3 cells incubated for 48 hrs by sulforhodamine B assay; method in brief: as §2
SN12C = assay: Growth inhibition of human SN12C cells incubated for 48 hrs by sulforhodamine B assay; method in brief: as §2
DU-145 [17] = assay: Growth inhibition of human DU-145 cells incubated for 48 hrs by sulforhodamine B assay; method in brief: as §1
MDA-MB-468 = assay: Growth inhibition of human MDA-MB-468 cells incubated for 48 hrs by sulforhodamine B assay; method in brief: as §3
[18] = read-out: LC50 (the source's name)

## Cc1cccc(NC(=O)c2sc3nc4c(cc3c2N)C(=O)CCC4)c1
SF-295
  growth at 0.01 µM: 88%
MDA-MB-435 [1]
  growth at 0.01 µM: 87%
SK-MEL-28 [2]
  growth at 0.01 µM: 93%
OVCAR-8 [3]
  growth at 0.01 µM: 100%
DU-145 [4]
  growth at 0.01 µM: 102%
MDA-MB-231 [5]
  growth at 0.01 µM: 99%
T47D [6]
  growth at 0.01 µM: 79%
CCRF-CEM
  growth at 0.1 µM: 90%
HOP-92
  growth at 0.1 µM: 69%
SF-268
  growth at 0.1 µM: 93%
Malme-3M [7]
  growth at 0.1 µM: 64%
MDA-MB-435 [8]
  growth at 0.1 µM: 4%
MOLT-4
  growth at 1 µM: 54%
SF-539
  growth at 1 µM: -38%
LOX IMVI
  growth at 1 µM: 47%
Malme-3M [9]
  growth at 1 µM: 36%
NCI/ADR-RES
  growth at 1 µM: 15%
BT-549
  growth at 1 µM: 46%
T47D [10]
  growth at 1 µM: 29%
HT-29
  growth at 100 µM: 3%
SK-MEL-28 [11]
  growth at 100 µM: -15%
IGROV-1 [12]
  growth at 100 µM: -4%
MDA-MB-231 [13]
  growth at 100 µM: 21%
T47D [14]
  growth at 100 µM: -2%
RPMI-8226
  GI50: 0.57 µM
  LC50: > 100 µM
  TGI: > 100 µM
NCI-H226
  GI50: 1.09 µM
  TGI: > 100 µM
NCI-H226; [18]
  CC50: > 100 µM
NCI-H322M
  TGI: > 100 µM
NCI-H322M; [18]
  CC50: > 100 µM
UACC-257
  GI50: ≥ 0.148 µM
  LC50 (concentration killing 50% of cells): > 100 µM
  TGI: > 100 µM
IGROV-1 [15]
  GI50: 0.662 µM
  LC50: > 100 µM
  TGI: ≥ 100 µM
OVCAR-8 [16]
  GI50: 0.0171 µM
  TGI: ≥ 100 µM
OVCAR-8 [16]; [18]
  CC50: > 100 µM
SK-OV-3
  GI50: 0.251 µM
  TGI: > 100 µM
SK-OV-3; [18]
  CC50: > 100 µM
SN12C
  GI50: 0.695 µM
  TGI: ≥ 100 µM
SN12C; [18]
  CC50: > 100 µM
DU-145 [17]
  GI50: 0.285 µM
  TGI: ≥ 100 µM
DU-145 [17]; [18]
  CC50: ≥ 100 µM
MDA-MB-468
  GI50: 0.143 µM
MDA-MB-468; [18]
  CC50: > 100 µM
